# Data reported in publication PMC6007964 (Biochemistry, 2018).
# Where two headings read alike, the source gives them in different places.
# Legend:
# [1] = system: P. aeruginosa UWB41 (VIM-2); experiment: Meropenem MIC, broth microdilution, clinical strain; assay type: cell-based; conditions: Pseudomonas aeruginosa, read-out: Meropenem MIC
# E. coli MG1655 VIM-1 = experiment: Meropenem MIC, broth microdilution; assay type: cell-based; conditions: Escherichia coli, MG1655, read-out: Meropenem MIC
# K. pneumoniae Ecl8 NDM-1 = experiment: Meropenem MIC, broth microdilution; assay type: cell-based; conditions: Klebsiella pneumoniae, ECL8NDM1, read-out: Meropenem MIC
# [2] = system: En. aerogenes 15-8358A NDM-1; experiment: Meropenem MIC, broth microdilution; assay type: cell-based; conditions: Klebsiella aerogenes, read-out: Meropenem MIC
# [3] = system: non-MBL-producing C. freundii; conditions: non-MBL-producing strain; cited from earlier work
# P. putida #UWB24 (VIM-2) = experiment: Meropenem MIC, broth microdilution, clinical strain; assay type: cell-based; conditions: in the absence of inhibitor
# [4] = system: S. maltophilia K279a (L1, L2); experiment: as above; assay type: cell-based; conditions: Stenotrophomonas maltophilia, read-out: Meropenem MIC
# C. freundii D571 NDM-1 = experiment: Meropenem MIC, broth microdilution; assay type: cell-based; conditions: Citrobacter freundii, D571NDM1, read-out: Meropenem MIC
# [5] = system: non-MBL-producing K. pneumoniae; conditions: non-MBL-producing strain; cited from earlier work
# [6] = system: S. maltophilia JKWZP (L1, L2); experiment: Meropenem MIC, broth microdilution, RND pump knockout strain; assay type: cell-based; conditions: Stenotrophomonas maltophilia, read-out: Meropenem MIC
# [7] = system: P. aeruginosa UWB78 (VIM-2); experiment: Meropenem MIC, broth microdilution, clinical strain; assay type: cell-based; conditions: in the absence of inhibitor
# E. coli MG1655 NDM-1 = experiment: Meropenem MIC, broth microdilution; assay type: cell-based; conditions: Escherichia coli, MG1655, read-out: Meropenem MIC
# [8] = system: E. coli MG1655 vector only; experiment: Meropenem MIC, broth microdilution; assay type: cell-based; conditions: Escherichia coli, MG1655, read-out: Meropenem MIC
# [9] = system: non-MBL-producing En. aerogenes; conditions: non-MBL-producing strain; cited from earlier work
# E. coli MG1655 IMP-1 = experiment: Meropenem MIC, broth microdilution; assay type: cell-based; conditions: Escherichia coli, MG1655, read-out: Meropenem MIC
# L1 [10] = molecular target: T1, L1 (Stenotrophomonas maltophilia, UniProt P52700); experiment: IC50 assay, nitrocefin hydrolysis, 10 min preincubation; assay type: biochemical, S. maltophilia
# VIM-2 [11] = molecular target: T2, VIM-2 (Escherichia coli, UniProt Q5U7L7); experiment: as above; assay type: biochemical
# IMP-1 [12] = molecular target: T3, IMP-1 (Serratia marcescens, UniProt P52699); experiment: as above; assay type: biochemical
# NDM-1 [13] = molecular target: T4, NDM-1 (Klebsiella pneumoniae, UniProt C7C422); experiment: as above; assay type: biochemical
# IMP-1 [14] = molecular target: T3, IMP-1; experiment: Ki determination, slow-binding progress curves with nitrocefin; assay type: biochemical
# Procedure, shortened: (§1)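 Enzyme was added to nitrocefin in excess, with inhibitor dilutions spanning the variable-rate range: IMP-1 60 pM with 25 μM nitrocefin, VIM-2 39.2 pM with 100 μM, NDM-1 600 pM with 15 μM, L1 308 pM with 50 μM. Buffer was 50 mM HEPES pH 7.2, 50 μg/mL BSA, 0.01% Triton X-100, read at 482 nm and 30 °C for 10 min. Progress curves gave kobs; a linear fit of kobs versus [I] gave k–0 and Kiapp, then Ki.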
# VIM-2 [15] = molecular target: T2, VIM-2; experiment: as above; assay type: biochemical
# Procedure, shortened: as §1
# NDM-1 [16] = molecular target: T4, NDM-1; experiment: as above; assay type: biochemical
# Procedure, shortened: as §1
# L1 [17] = molecular target: T1, L1; experiment: as above; assay type: biochemical, S. maltophilia
# Procedure, shortened: as §1
# [18] = system: K. pneumoniae UWB116 (NDM-1); conditions: NDM-1-producing K. pneumoniae clinical isolate, cited from earlier work
# [19] = system: MBLs (VIM-2, NDM-1, IMP-1, L1); experiment: IC50 assay, summary over the MBLs tested; assay type: biochemical
# T1 sequence (P52700 34-290): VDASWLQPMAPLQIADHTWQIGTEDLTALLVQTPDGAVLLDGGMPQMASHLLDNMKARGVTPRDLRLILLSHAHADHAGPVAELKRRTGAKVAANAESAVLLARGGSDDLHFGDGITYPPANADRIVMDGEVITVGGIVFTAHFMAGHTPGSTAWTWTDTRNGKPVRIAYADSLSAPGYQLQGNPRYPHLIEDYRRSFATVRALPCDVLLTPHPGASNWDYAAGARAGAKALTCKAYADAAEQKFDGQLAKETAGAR
# T3 sequence (P52699 19-246, looked up): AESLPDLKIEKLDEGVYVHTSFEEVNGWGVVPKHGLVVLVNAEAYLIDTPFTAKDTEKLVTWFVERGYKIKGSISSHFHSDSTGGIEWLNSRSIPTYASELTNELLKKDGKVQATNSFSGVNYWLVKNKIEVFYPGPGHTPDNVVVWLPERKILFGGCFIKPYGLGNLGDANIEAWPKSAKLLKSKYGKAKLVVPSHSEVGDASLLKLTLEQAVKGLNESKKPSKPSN
# T4 sequence (C7C422 29-270, looked up, species assumed): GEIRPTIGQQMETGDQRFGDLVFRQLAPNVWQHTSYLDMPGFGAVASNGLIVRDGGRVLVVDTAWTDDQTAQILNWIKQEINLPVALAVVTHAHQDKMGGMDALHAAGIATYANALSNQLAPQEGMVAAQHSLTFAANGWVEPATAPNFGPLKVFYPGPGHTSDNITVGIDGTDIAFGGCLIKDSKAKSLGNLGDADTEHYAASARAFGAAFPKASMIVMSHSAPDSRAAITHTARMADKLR
compound,measurement,setting,value
C[C@@H](O)[C@H]1C(=O)N2C(C(=O)O)=C(S[C@@H]3CN[C@H](C(=O)N(C)C)C3)[C@H](C)[C@H]12 [Meropenem],MIC,[1],128 µg/mL
same,MIC,E. coli MG1655 VIM-1,4 µg/mL
same,MIC,K. pneumoniae Ecl8 NDM-1,> 256 µg/mL
same,MIC,[2],64 µg/mL
same,Meropenem MIC,[3],0.06 µg/mL
same,Meropenem MIC,P. putida #UWB24 (VIM-2),64 mg L^–1
same,MIC,[4],16 µg/mL
same,MIC,C. freundii D571 NDM-1,32 µg/mL
same,Meropenem MIC,[5],≤ 0.25 µg/mL
same,MIC,[6],32 µg/mL
same,Meropenem MIC,[7],64 mg L^–1
same,MIC,E. coli MG1655 NDM-1,> 256 µg/mL
same,MIC,[8],< 0.25 µg/mL
same,Meropenem MIC,[9],0.06 µg/mL
same,MIC,E. coli MG1655 IMP-1,16 µg/mL
"Cc1cccc(C(=O)O)n1 [compound 2, 6-methylpicolinic acid]",IC50,L1 [10],> 100 µM
same,IC50,VIM-2 [11],> 100 µM
same,IC50,IMP-1 [12],> 100 µM
same,IC50,NDM-1 [13],> 100 µM
"O=C(O)c1cccc(C(O)P(=O)(O)O)n1 (stereo not shown) [3b, 6-[hydroxy(phosphono)methyl]picolinic acid]",IC50,L1 [10],2.05 µM
same,Ki,IMP-1 [14],1.5 ± 0.1 µM
same,IC50,VIM-2 [11],1.9 µM
same,Ki,VIM-2 [15],0.61 ± 0.04 µM
same,Dissociative t1/2 = 2 / k-0,VIM-2 [15]; VIM-2,6 min
same,IC50,IMP-1 [12],7.2 µM
same,Ki,NDM-1 [16],0.078 ± 0.008 µM
same,Ki,L1 [17],0.4 ± 0.1 µM
"O=P(O)(O)Cc1ccccn1 [compound 4, (pyridin-2-ylmethyl)phosphonic acid]",IC50,L1 [10],> 1000 µM
same,IC50,VIM-2 [11],171 µM
same,IC50,IMP-1 [12],> 100 µM
same,IC50,NDM-1 [13],> 1000 µM
"O=C(O)c1ccccn1 [compound 1, 2-picolinic acid]",IC50,L1 [10],> 100 µM
same,IC50,VIM-2 [11],32.2 µM
same,IC50,IMP-1 [12],> 100 µM
same,IC50,NDM-1 [13],> 100 µM
"N[C@H](CN[C@H](CN[C@@H](CC(=O)O)C(=O)O)C(=O)O)C(=O)O [AMA, aspergillomarasmine A]",Meropenem MIC,[18]; in the presence of 16 mg/L AMA,0.25 µg/mL
same,Meropenem MIC,[18]; in the presence of 32 mg/L AMA,< 0.125 µg/mL
"O=C(O)c1cccc(C(N(Cc2ccccc2)C(=O)c2cccs2)P(=O)(O)O)n1 (stereo not shown) [3c, 6-[(N-benzyl-1-thiophen-2-ylformamido)(phosphono)methyl]picolinic acid]",IC50,L1 [10],1.57 µM
same,potency compared to 3a,"L1 [10]; IC50, against L1",~0.9 fold
same,Ki,IMP-1 [14],0.4 ± 0.2 µM
same,Dissociative t1/2 = 2 / k-0,IMP-1 [14]; IMP-1,25 min
same,IC50,VIM-2 [11],0.464 µM
same,Ki,VIM-2 [15],0.038 ± 0.009 µM
same,IC50,IMP-1 [12],2.91 µM
same,Ki,NDM-1 [16],0.034 ± 0.006 µM
same,improved potency compared to 3a,"[19]; IC50, against NDM-1, VIM-2 and IMP-1",1.2–2.8 fold
same,IC50,"[19]; read-out: IC50, range, against NDM-1, VIM-2 and IMP-1",0.306 to 2.91 µM
same,Ki,L1 [17],0.4 ± 0.1 µM
same,IC50,NDM-1 [13],0.306 µM
